One may read the IC50 as the concentration at which inhibition is half-maximal. For orientation: logP means a log measure of how a compound divides between an organic and an aqueous phase.

The text below walks through data of ChEMBL document CHEMBL1140715, “Structure-activity relationships of novel iron chelators for the treatment of iron overload disease: the methyl pyrazinylketone isonicotinoyl hydrazone series” (J Med Chem, 2008).

The nature of series [1]: Antiproliferative activity against human […] cells by MTT assay. The series is classed as cell-based. In short, it runs like this: (§1)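 MTT assay of cell proliferation; MTT colour formation directly proportional to viable cell number counted by Trypan blue staining. IC50 reported as mean ± SD of three experiments.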
For orientation: Tetrazolium assays rely on reduction of a dye to a coloured formazan, in cell work by metabolically active cells.

Series [2] is described as follows: Partition coefficient, log P of the compound. Type of series: physicochemical. Particulars: octanol/water. In short, it runs like this: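 Octanol–water partition coefficient measured spectrophotometrically.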
The subject of series [3] is MRC5. Description: Antiproliferative activity against human MRC5 cells by MTT assay. The series is classed as cell-based. In short, it runs like this:
as §1

A short description of series [4]: Induction of intracellular iron mobilization in human […] cells relative to control. Type of series: functional. The arrangement: concentration or dose not given beside the values. Summed up: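 SK-N-MC cells prelabeled with 59Fe-Tf (0.75 µM) for 3 h at 37 °C, washed four times with ice-cold PBS, then incubated with chelator (50 µM) for 3 h at 37 °C. Released 59Fe in medium and cell pellet counted by γ-scintillation. Mean ± SD, three experiments, triplicate determinations.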

For `C/C(=N\NC(=O)c1cccc(Br)c1)c1cnccn1`, the IC50 in series [1] is 1.15 µM; in series [3] it was 3.12 µM. This molecule registered a logP in series [2] of 2.9. Further, the Activity in series [4] is 31%.

As for `O=C(NN=C(c1ccccn1)c1ccccn1)c1ccc(C(F)(F)F)cc1`, the IC50 in series [1] stood at 0.24 µM.

With `C/C(=N\NC(=O)c1ccc(C(F)(F)F)cc1)c1cnccn1`, the figures for the IC50 in series [1] and in series [3] were 1.16 µM and 2.09 µM, respectively. The molecule further showed a log partition coefficient (logP) in series [2] of 2. The molecule further registered an Activity in series [4] of 31%.

As to `O=C(N/N=C/c1ccccn1)c1ccccc1`, the 50% inhibitory concentration (IC50) in series [1] was determined as 19.2 µM.

Consider `O=C(N/N=C/c1ccccn1)c1ccc([N+](=O)[O-])cc1`, for which, in series [1], the midpoint of inhibition, the IC50, lay at 35.5 µM.

For `NC(=S)N/N=C/c1ncccc1N` [TRIAPINE], the 50% inhibitory concentration (IC50) in series [1] was 0.66 µM.

In series [1], `O=C(NN=C(c1ccccn1)c1ccccn1)c1ccc(Br)cc1` registered a concentration for half-maximal inhibition (IC50) of 0.3 µM.

In turn, `O=C(NN=C(c1ccccn1)c1ccccn1)c1ccc([N+](=O)[O-])cc1` returned a concentration for half-maximal inhibition (IC50) in series [1] of 0.26 µM.

On to `Cc1ncc(CO)c(/C=N/NC(=O)c2ccncc2)c1O` [PYRIDOXAL ISONICOTINOYL HYDRAZONE], for which the Activity in series [4] is reported as 40%.

For the molecule `Nc1ccc(C(=O)N/N=C/c2ccccn2)cc1`, in series [1], the IC50 is more than 80 µM.

Consider `C/C(=N\NC(=O)c1ccc(Br)cc1)c1cnccn1`, for which the half-inhibitory concentration (IC50) in series [1] turned out to be 1.22 µM; in series [3], 2.94 µM. In series [2], this molecule displayed a logP of 2.9. The molecule further yielded an Activity in series [4] of 31%.

Molecule `O=C(N/N=C/c1c(O)ccc2ccccc12)c1ccncc1` gave an IC50 in series [1] of 0.83 µM. Further, the Activity in series [4] is 44%.

In series [1], `O=C(NN=C(c1ccccn1)c1ccccn1)c1cccc(Br)c1` showed a concentration for half-maximal inhibition (IC50) of 0.24 µM.

With `O=C(N/N=C/c1ccccn1)c1ccncc1`, the IC50 in series [1] is more than 80 µM.

With `O=C(N/N=C/c1ccccn1)c1ccc(O)cc1`, the 50% inhibitory concentration (IC50) in series [1] was more than 80 µM.

Regarding `C/C(=N\NC(=O)c1cccs1)c1cnccn1` [METHYL PYRAZINYLKETONE THIOPHENECARBOXYL HYDRAZONE], the IC50 in series [1] was 2.13 µM; in series [3] it was 5.54 µM. In addition, the logP in series [2] was found to be 2.6. The Activity in series [4] is on record as 31%.

Take `C/C(=N\NC(=O)c1ccc(N)cc1)c1cnccn1`: the IC50 in series [1] was 58.8 µM; in series [3], more than 80 µM. In series [2], this molecule registered a log partition coefficient (logP) of 1.3. For the same molecule, the Activity in series [4] worked out at 34%.

`O=C(NN=C(c1ccccn1)c1ccccn1)c1ccccc1` returned a half-inhibitory concentration (IC50) in series [1] of 3.04 µM.

`O=C(N/N=C/c1ccccn1)c1ccc(Br)cc1` displayed an IC50 in series [1] of 17.7 µM.

Turning to `O=C(N/N=C/c1ccccn1)c1ccc(C(F)(F)F)cc1`, the half-inhibitory concentration (IC50) in series [1] was determined as 22.4 µM.

For the molecule `C/C(=N\NC(=O)c1ccc(O)cc1)c1cnccn1`, the IC50 in series [1] is 16.8 µM; in series [3] it was more than 80 µM. The log partition coefficient (logP) in series [2] was found to be 1.9. Moreover, the Activity in series [4] came out at 39%.

`CN(C)C(=S)NN=C(c1ccccn1)c1ccccn1` returned an IC50 in series [1] of 0.001 µM.

In series [1], `O=C(N/N=C/c1ccccn1)c1cccs1` yielded a concentration for half-maximal inhibition (IC50) of 22.7 µM.

`C/C(=N\NC(=O)c1ccc([N+](=O)[O-])cc1)c1cnccn1`: the concentration for half-maximal inhibition (IC50) in series [1] worked out at 1.39 µM; in series [3], 2.87 µM. Besides, the logP in series [2] is 2.1. In series [4], the Activity was 31%.

On to `C/C(=N\NC(=O)c1ccccc1)c1cnccn1` [METHYL PYRAZINYLKETONE BENZOYL HYDRAZONE], for which the half-maximal inhibitory concentration (IC50) in series [1] was determined as 3.62 µM; in series [3] it was 7.04 µM. The molecule further displayed a lipophilicity (logP) in series [2] of 1.9. In series [4], this molecule registered an Activity of 31%.

In turn, `CC(=O)N(O)CCCCCNC(=O)CCC(=O)N(O)CCCCCNC(=O)CCC(=O)N(O)CCCCCN` [DEFEROXAMINE] had an IC50 in series [1] of 12.1 µM. This molecule showed an Activity in series [4] of 16%.

With `C/C(=N\NC(=O)c1ccncc1)c1cnccn1` [METHYL PYRAZINYLKETONE ISONICOTINOYL HYDRAZONE], the IC50 came to 5.79 µM in series [1] and 25.2 µM in series [3]. Besides, the lipophilicity (logP) in series [2] was 1.2. Besides, the Activity in series [4] turned out to be 31%.
